In ChEMBL document CHEMBL4699411, “A3- and A2B-nitrocorroles: synthesis and antiviral activity evaluation against human cytomegalovirus infection” (RSC Med Chem, 2020):
Calls of active or inactive are those of the source. No cut-off for these calls is given here.

Key:
[1] = Cytotoxicity against human ARPE-19 cells assessed as reduction in nuclei count measured after 10 days for Hoechst 33342 staining based microscopic analysis; assay type: cell-based; conditions: time 10 day
Outline: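 ARPE-19 epithelial cells seeded at 8k/well in complete DMEM with 10% FBS and treated with increasing compound concentrations 24 h later. Incubated 10 days at 37 °C. Formalin-fixed, stained with Hoechst 33342 (1 μg mL–1), and nuclei counted by high-content imaging. Counts normalized to DMSO wells. CC50 is the concentration reducing nuclei count by 50%. Mean of two wells ± SD.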

[2] = Cytotoxicity against human MRC5 cells assessed as reduction in nuclei count measured after 6 days for Hoechst 33342 staining based microscopic analysis; assay type: cell-based; conditions: time 6 day
Outline: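 MRC-5 fibroblasts seeded at 8k/well in complete DMEM with 10% FBS and treated 24 h later with increasing compound concentrations. Incubated 6 days at 37 °C, 5% CO2. Formalin-fixed, Hoechst 33342 (1 μg mL–1) stained, and nuclei counted by high-content imaging. Counts normalized to DMSO wells. CC50 is the concentration halving the nuclei count. Mean of two wells ± SD.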

Human betaherpesvirus 5 [3] = assay: Antiviral activity against Human cytomegalovirus infected in MRC5 cells measured after 6 days by fluorescence based microscopic analysis; assay type: functional, cell-based
Outline: (§1)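 MRC-5 primary fibroblasts in phenol red-free DMEM with 10% FBS were seeded 8k/well. At 24 h they were treated with compound, infected with hCMV ANCHOR at MOI 1, and fixed 6 days post infection. High-content imaging gave infection rate (fluorescent/total cells) and replication (integrated ANCHOR spot intensity) over ≥1000 cells/well, normalized to DMSO; mean of three wells ± SD.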

Human betaherpesvirus 5 [4] = assay: Antiviral activity against Human cytomegalovirus infected in ARPE-19 cells measured after 10 days by fluorescence based microscopic analysis; assay type: functional, cell-based
Outline: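 Cells were ARPE-19 in phenol red-free DMEM with 10% FBS, seeded 8k/well. At 24 h they received a range of compound concentrations and hCMV ANCHOR at MOI 10, then were fixed 10 days post infection. Imaging scored infection rate (fluorescent/total cells) and ANCHOR spot intensity over ≥1000 cells/well, normalized to DMSO and used to derive IC50; mean of three wells ± SD.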

[5] = Selectivity index, ratio of CC50 for human ARPE-19 cells assessed as reduction in nuclei count measured after […] 33342 staining based microscopic analysis to EC50 Human cytomegalovirus infected in ARPE-19 cells measured after 10 days by microscopic analysis; assay type: toxicity, cell-based; conditions: read-out: Ratio CC50/EC50
Outline: (§2)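 CC50 comes from Hoechst nuclei counts after compound treatment, normalized to DMSO. IC50 comes from hCMV ANCHOR infection at MOI 1 in MRC-5 (read 6 dpi) or MOI 10 in ARPE-19 (read 10 dpi). Infection rate is fluorescent cells over total cells, from at least 1000 cells per well, in triplicate wells. SI is CC50 divided by IC50.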

[6] = Selectivity index, ratio of CC50 for human MRC5 cells assessed as reduction in nuclei count measured after 6 days for Hoechst 33342 staining based microscopic analysis to EC50 Human cytomegalovirus infected in MRC5 cells measured after 6 days by microscopic analysis; assay type: toxicity, cell-based; conditions: time 6 day, read-out: Ratio CC50/EC50; outline: as §2
Human betaherpesvirus 5 [7] = assay: Antiviral activity against Human cytomegalovirus harboring ANCHOR infected in MRC5 cells assessed as reduction in viral infection at measured after 6 days by microscopic analysis relative to control; assay type: functional, cell-based; conditions: time 6.0 day; outline: as §1
Human betaherpesvirus 5 [8] = assay: Antiviral activity against Human cytomegalovirus harboring ANCHOR infected in ARPE-19 cells assessed as reduction in viral infection measured after 10 days by microscopic analysis relative to control; conditions: time 10.0 day
Human betaherpesvirus 5 [9] = assay: Antiviral activity against Human cytomegalovirus infected in MRC5 cells assessed as reduction in viral plaque at 1.25 uM measured after 6 days by microscopic analysis; assay type: functional, cell-based; conditions: time 6.0 day
Outline: (§3)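 MRC-5 fibroblasts seeded at 8k cells/well and infected 24 h later with fluorescent hCMV ANCHOR strain at MOI 1, with compound added at increasing concentrations. Cultured 6 days, fixed with formalin, nuclei stained with Hoechst, and imaged by high-content microscopy. Fluorescent plaques and replication centres were scored against DMSO-treated cells.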

Human betaherpesvirus 5 [10] = assay: Antiviral activity against Human cytomegalovirus infected in MRC5 cells assessed as reduction in viral plaque at 0.3 uM measured after 6 days by microscopic analysis; assay type: functional, cell-based; conditions: time 6.0 day; outline: as §3
[11] = Human betaherpesvirus 5, ARPE-19, 240 h, read-out: IC50
[12] = Human betaherpesvirus 5, MRC5, 144 h, read-out: IC50

Structure (SMILES) | CC50 at 240 h [1] [µM] | CC50 at 144 h [2] [µM] | IC50 (Human betaherpesvirus 5 [3]; mrc5) | IC50 (Human betaherpesvirus 5 [4]; [11]) [µM] | selectivity ratio [5] | IC50 (Human betaherpesvirus 5 [4]; arpe-19) | IC50 (Human betaherpesvirus 5 [3]; [12]) [µM] | selectivity ratio at 144 h [6] | Activity (Human betaherpesvirus 5 [7]) | Activity (Human betaherpesvirus 5 [8]) | Activity (Human betaherpesvirus 5 [9]) | Activity (Human betaherpesvirus 5 [10])
O=[N+]([O-])c1cccc(-c2c3nc(c4ccc([nH]4)c(-c4cccc([N+](=O)[O-])c4)c4ccc([nH]4)c(-c4ccc(F)c([N+](=O)[O-])c4)c4ccc2[nH]4)C=C3)c1 | > 50 | > 50 | Not Active | 5 | > 10 |  |  |  |  |  |  | 
O=[N+]([O-])c1cc(F)cc(-c2c3nc(c4ccc([nH]4)c(-c4cc(F)cc([N+](=O)[O-])c4)c4ccc([nH]4)c(-c4cc(F)cc([N+](=O)[O-])c4)c4ccc2[nH]4)C=C3)c1 | > 50 | > 50 | Not Active | 1.9 | > 26 |  |  |  |  |  |  | 
O=[N+]([O-])c1cc(-c2c3nc(c4ccc([nH]4)c(-c4cc([N+](=O)[O-])c(Br)cc4F)c4ccc([nH]4)c(-c4cc([N+](=O)[O-])c(Br)cc4F)c4ccc2[nH]4)C=C3)c(F)cc1Br | > 50 | > 50 | Not Active |  |  | Not Active |  |  |  |  |  | 
O=[N+]([O-])c1cc(F)ccc1-c1c2nc(c3ccc([nH]3)c(-c3ccc(F)cc3[N+](=O)[O-])c3ccc([nH]3)c(-c3ccc(F)cc3[N+](=O)[O-])c3ccc1[nH]3)C=C2 | > 50 | > 50 |  | 4.3 | > 11 |  | 3 | > 16 | Dose-dependent effect | Dose-dependent effect |  | 
O=[N+]([O-])c1cc(-c2c3nc(c4ccc([nH]4)c(-c4ccc(F)c([N+](=O)[O-])c4)c4ccc([nH]4)c(-c4ccc(F)c([N+](=O)[O-])c4)c4ccc2[nH]4)C=C3)ccc1F | > 50 | > 50 | Not Active |  |  | Not Active |  |  |  |  |  | 
O=[N+]([O-])c1cc(F)cc(-c2c3ccc([nH]3)c(-c3cc(F)ccc3[N+](=O)[O-])c3nc(c4ccc([nH]4)c(-c4cc(F)ccc4[N+](=O)[O-])c4ccc2[nH]4)C=C3)c1 | > 50 | > 50 |  | 0.22 | > 227 |  | 2 | > 25 | Dose-dependent effect | Dose-dependent effect | Active | Active
O=[N+]([O-])c1ccc(Cl)cc1-c1c2nc(c3ccc([nH]3)c(-c3cc(Cl)ccc3[N+](=O)[O-])c3ccc([nH]3)c(-c3cc(Cl)ccc3[N+](=O)[O-])c3ccc1[nH]3)C=C2 | > 50 | > 50 | Not Active |  |  | Not Active |  |  |  |  |  | 
O=[N+]([O-])c1ccc(-c2c3nc(c4ccc([nH]4)c(-c4ccc([N+](=O)[O-])c(F)c4)c4ccc([nH]4)c(-c4ccc([N+](=O)[O-])c(F)c4)c4ccc2[nH]4)C=C3)cc1F | > 50 | > 50 | Not Active |  |  | Not Active |  |  |  |  |  | 
O=[N+]([O-])c1cc(F)cc(-c2c3nc(c4ccc([nH]4)c(-c4cc(F)cc([N+](=O)[O-])c4)c4ccc([nH]4)c(-c4cc(F)ccc4[N+](=O)[O-])c4ccc2[nH]4)C=C3)c1 | 16.5 | 18 | Not Active | 0.32 | 51 |  |  |  |  |  |  | 
CN(C)c1ccc(-c2c3nc(c4ccc([nH]4)c(-c4ccc(N(C)C)cc4[N+](=O)[O-])c4ccc([nH]4)c(-c4ccc(N(C)C)cc4[N+](=O)[O-])c4ccc2[nH]4)C=C3)c([N+](=O)[O-])c1 | > 50 | > 50 | Not Active |  |  | Not Active |  |  |  |  |  | 
O=[N+]([O-])c1ccc(F)c(-c2c3nc(c4ccc([nH]4)c(-c4c(F)ccc([N+](=O)[O-])c4F)c4ccc([nH]4)c(-c4c(F)ccc([N+](=O)[O-])c4F)c4ccc2[nH]4)C=C3)c1F | 9.8 | 8.77 |  | 0.31 | 31.6 |  | 0.86 | 10.2 |  |  |  | 
O=[N+]([O-])c1ccc(-c2c3nc(c4ccc([nH]4)c(-c4ccc([N+](=O)[O-])cc4F)c4ccc([nH]4)c(-c4ccc([N+](=O)[O-])cc4F)c4ccc2[nH]4)C=C3)c(F)c1 | 5.3 | 3.4 |  | 0.25 | 21.2 |  | 0.7 | 4.5 |  |  |  | 
O=[N+]([O-])c1cc(C(F)(F)F)ccc1-c1c2nc(c3ccc([nH]3)c(-c3ccc(C(F)(F)F)cc3[N+](=O)[O-])c3ccc([nH]3)c(-c3ccc(C(F)(F)F)cc3[N+](=O)[O-])c3ccc1[nH]3)C=C2 | > 50 | > 50 |  | 5 | > 10 |  | 2.8 | > 17 |  |  |  | 
O=[N+]([O-])c1cccc(-c2c3nc(c4ccc([nH]4)c(-c4cccc([N+](=O)[O-])c4)c4ccc([nH]4)c(-c4ccccc4)c4ccc2[nH]4)C=C3)c1 | > 50 | > 50 | Not Active |  |  | Not Active |  |  |  |  |  | 
O=[N+]([O-])c1ccc(F)cc1-c1c2nc(c3ccc([nH]3)c(-c3cc(F)ccc3[N+](=O)[O-])c3ccc([nH]3)c(-c3cc(F)ccc3[N+](=O)[O-])c3ccc1[nH]3)C=C2 | > 50 | > 50 |  | 5.2 | > 10 |  | 7.1 | > 7 |  |  |  | 
